Screens: PubChem BioAssay, Johns Hopkins Ion Channel Center
RGS4 inh – inhibitors of human RGS4 | P49798 | HEK293 M3R/RGS4 inducible, Fluo-4 calcium flux; active compounds read high; triggered by carbachol at its EC20 | 310,000 tested, 0.45% active | AID 463165 | B-score at 10 µM;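 active means B-score, a plate-corrected calcium signal, over three deviations above library mean, with baseline fluorescence within five deviations of library mean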;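 further: RGS4 expression induced by doxycycline in cells with stable M3 receptor; B-score is computed from the integrated fluorescence ratio over baseline after carbachol; higher B-score means a larger calcium signal and so more RGS4 inhibition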
Target sequence (P49798 whole entry, looked up): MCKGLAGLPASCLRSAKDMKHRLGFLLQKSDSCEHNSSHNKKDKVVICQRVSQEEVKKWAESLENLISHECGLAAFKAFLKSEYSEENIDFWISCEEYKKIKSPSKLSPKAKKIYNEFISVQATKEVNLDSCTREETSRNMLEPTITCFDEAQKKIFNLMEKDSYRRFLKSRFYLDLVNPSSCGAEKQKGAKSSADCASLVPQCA
MrgX1 PAM – human MrgX1 positive allosteric modulation, primary screen. B-score at 10 µM. 310,000 tested, 0.63% active. MrgX1-HEK293, Fluo-4 calcium flux, FDSS; active compounds read high;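 active means plate-corrected calcium response at least 3 library SD above typical, normal starting fluorescence, not activating the receptor alone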;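 further: compound read alongside a low EC10 to EC30 dose of BAM8-22 agonist; peak minus trough fluorescence over baseline measured at the second addition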
Target sequence (Q96LB2 whole entry, looked up): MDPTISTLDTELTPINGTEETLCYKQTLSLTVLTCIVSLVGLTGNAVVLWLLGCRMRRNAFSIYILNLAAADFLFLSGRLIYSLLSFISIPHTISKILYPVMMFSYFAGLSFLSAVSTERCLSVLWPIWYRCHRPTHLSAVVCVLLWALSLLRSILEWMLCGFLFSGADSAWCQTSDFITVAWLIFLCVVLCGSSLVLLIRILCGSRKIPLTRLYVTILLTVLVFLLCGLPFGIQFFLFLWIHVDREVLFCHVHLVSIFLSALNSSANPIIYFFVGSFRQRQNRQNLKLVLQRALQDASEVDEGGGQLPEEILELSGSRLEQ
MrgX1 antagonist – human MrgX1 receptor antagonism, primary screen | B-score at 10 µM | 310,000 tested, 1.3% active | Q96LB2 | MRGX1-HEK293 calcium flux, Fluo-4, BAM8-22 antagonism; active compounds read low;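 active means calcium-response B-score plate-corrected more than 3 library SD below zero, starting fluorescence within 5 deviations, no agonist response on first addition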;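 further: peak minus trough fluorescence over baseline after final BAM8-22 challenge near maximal dose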
MrgX1 ag – activates human MrgX1 receptor signaling; Q96LB2; MrgX1-HEK293 cells, Fluo-4 calcium fluorescence, agonist mode; active compounds read high; B-score at 10 µM; 310,000 tested, 0.44% active;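 active means calcium response B-score plate-corrected fluorescence ratio at least 3 library SD, with starting fluorescence B-score inside 5 SD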
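Test system: Stable human MrgX1 HEK293 cell line | Schedule: Overnight plating before 1 h dye loading | Read-out basis: Baseline-normalised fluorescence change ratio, B-scored | Detection: Kinetic calcium dye fluorescence, Fluo-4 NW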
RGS4 act – RGS4 potentiation or activation. 310,000 tested, 0.92% active. B-score at 10 µM. HEK293 M3R/inducible RGS4, carbachol calcium flux Fluo4; active compounds read low;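 active means B-score of the integrated calcium signal more than 4 SD below the library mean, with starting fluorescence not abnormally high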;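 further: negative B-score means reduced calcium response which marks RGS4 activation or potentiation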
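Detection: kinetic calcium fluorescence imaging with Fluo4-AM dye, 2 µM / Material: HEK293 cells with stable M3R and inducible RGS4 / Schedule: recording 10 s baseline at 1 Hz, 100 s post-agonist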
* = called active by the depositor; i = inactive; · = no result given. An excerpt weighted towards active compounds, which were near 3.5% of everything screened.

SMILES	RGS4 inh	MrgX1 PAM	MrgX1 antagonist	MrgX1 ag	RGS4 act
Cc1cnc(C(=O)OCC(=O)c2ccc(Cl)cc2)cn1	i	i	i	i	i
CSc1ccc(C2C(C#N)=C(N)Oc3c2ccc(=O)c2c(C)oc(C)c32)cc1 (stereo not drawn)	i	9.8*	i	i	i
Cc1ccc2nc(C)/c(=N\O)c(C)nc2c1	i	10*	i	i	i
O=C(COC(=O)/C=C/c1cn(-c2ccccc2)nc1-c1ccc2c(c1)OCCO2)NC1CCS(=O)(=O)C1 (stereo not drawn)	i	i	i	i	-8.5*
Cc1cccc(C)c1NC(=O)NN=C1CCCCC1	i	i	i	i	i
COCCn1c(-c2ccccc2)nc2oc3cc(OC)ccc3c(=O)c2c1=O	i	i	i	i	i
O=C(Cn1c(NCCO)nc2ccccc21)NCCc1ccccc1	i	i	i	i	i
COc1cc2c(cc1NC(=O)C(C)Sc1ccc(C)cc1)oc1ccccc12 (stereo not drawn)	i	i	i	i	-7*
CCn1c(/C=C/c2cc[n+](C)cc2)nc2ccccc21	i	i	-5.9*	i	i
COc1ccc(-c2n(CC(=O)OC3CC(C)CCC3C(C)C)c3ccccc3[n+]2C)cc1 (stereo not drawn)	i	·	·	·	-7.3*
CC(C(=O)Nc1ccc2c(c1)OCCO2)N(C)Cc1c(F)cccc1Cl (stereo not drawn)	i	i	i	i	i
O=C1c2ccccc2CC1(Cc1ccccc1)Cc1ccccc1	i	i	i	i	-7.1*
COc1ccc(OCC(=O)Nc2ccc(N3CCN(Cc4ccccc4F)CC3)cc2)cc1	i	i	i	i	i
CC(C)c1nnc(NC(=O)COc2ccccc2[N+](=O)[O-])s1	i	i	i	i	i
C(=N\Nc1nc(N2CCCCC2)nc(N2CCCCC2)n1)/c1c[nH]c2ccccc12	i	i	i	i	i
COc1cc(N)c(C(O)c2nccc3cc(OC)c(OC)cc23)cc1OC (stereo not drawn)	i	i	i	i	i
CSc1nc(C)c(C(=O)C[n+]2ccccc2)cc1C#N	i	i	i	i	i
O=S(=O)(c1ccc(Br)cc1)N1CCCN(Cc2ccccc2F)CC1	i	i	i	i	-7.4*
O=C1Nc2cc(C(=O)N3CCOCC3)ccc2S/C1=C\c1ccccc1	i	i	i	i	i
Cc1nc(C)c(-c2nnc(-c3ccc(C(C)(C)C)cc3)o2)cc1C(=O)NN	i	i	-6*	i	i
CCCCN(CCCC)c1ccc(C(=O)c2ccccc2C(=O)O)c(O)c1	i	i	i	42*	i
O=C(NC1CCCC1)C(c1ccccc1F)N(C(=O)c1ccco1)C1CCCC1 (stereo not drawn)	i	i	i	i	-7.1*
C#CCOCCOCCOCCNc1nc(N2CCN(C(=O)CCCCCCCCCCNC(=O)[C@H]([C@@H](C)CC)n3cc(CCCCN=C(N)N)nn3)CC2)nc(N2CCN(C(=O)CCCCCCCCCCNC(=O)[C@H](CCCCN)n3cc(C[C@@H](C)CC)nn3)CC2)n1	·	i	i	61*	·
Cc1c(C(=O)NC2CCOC2)oc2c(F)cccc12 (stereo not drawn)	i	i	i	i	i
Cc1cc2cccc(C)c2nc1SCC(=O)NNC(=O)c1ccco1	i	12*	i	i	i
SMILES	RGS4 inh	MrgX1 PAM	MrgX1 antagonist	MrgX1 ag	RGS4 act
CN1C(=O)c2cccc3c(S(=O)(=O)Nc4ccccc4F)ccc1c23	i	i	i	i	i
CC(=O)Nc1cccc(N=NN2CCCCC2)c1	i	i	i	i	i
CSc1nc2sc3c(c2c(=O)n1C1CCCCC1)CCN(C)C3	i	i	i	i	i
C#CCOCCOCCOCCNc1nc(N2CCN(C(=O)CCCCCCCCCCNC(=O)[C@H](CCCCN)n3cc(C)nn3)CC2)nc(N2CCN(C(=O)CCCCCCCCCCNC(=O)[C@@H]([C@H](C)CC)n3cc(CCCCCN)nn3)CC2)n1	·	i	i	120*	·
COc1cc(/C=C2\C(=N)N3N=C(C)SC3=NC2=O)cc(Cl)c1OCCOc1ccc(NC(C)=O)cc1	i	7.6*	i	i	i
COc1cc(C(=S)N2CCCC2)cc(Cl)c1OCC(=O)Nc1ccc(C)cc1C	i	i	i	i	i
NCCSC1CC(=O)N(c2ccc(Cl)c(Cl)c2)C1=O (stereo not drawn)	i	i	i	i	i
Cc1cc2oc(=O)cc(CN(C)Cc3ccccc3F)c2cc1Cl	i	i	i	i	-7*
O=C(N/N=C/c1cc(Cl)c(O)c(Cl)c1)c1cc2c(ccc3ccccc32)o1	i	i	i	i	i
N#CC1=C(N)SC(N)=C(C#N)C1c1cccc(O)c1	i	i	i	39*	i
Cc1ccc(N2C(=O)C3C=NNC3C2=O)cc1 (stereo not drawn)	i	i	-5*	i	i
CCCCOc1ccc(C2=CSC3=NCCN23)cc1[N+](=O)[O-]	i	i	i	i	-7.4*
CCOc1ccc(-c2cc(C(=O)N3CCN(c4ccccn4)CC3)c3ccccc3n2)cc1	i	i	i	i	i
CCS(=O)(=O)c1ccc2oc(SCC(=O)NCc3ccccc3)nc2c1	i	i	i	i	-7.2*
CC(C)N1CCN(Cc2ccc(OC3CCCC3)cc2)CC1CCO (stereo not drawn)	i	i	i	i	i
COc1ccc(C2Nc3ccccc3C(=O)N2c2ccc(C)cc2)cc1Cn1nnc2ccccc21 (stereo not drawn)	i	23*	i	i	i
COc1cc(C(=O)C(=O)c2ccc(O)c(OC)c2)ccc1O	i	i	i	i	i
CC(C)N=C(NS(=O)(=O)NC(=O)c1ccccc1)c1ccccc1	i	i	i	i	i
CCc1ccc(-n2cc(-c3ccc(F)cc3)[n+]3c2SCCC3)cc1	i	i	i	i	-7.3*
COc1ccc(C[C@H](C)NC[C@@H](O)c2ccc(O)c(NC=O)c2)cc1	i	7.7*	i	i	i
Cc1ccc(S(=O)(=O)N2[C@@H](c3ccc(Cl)cc3)C(C(=O)O)=CC[C@H]2c2cccc(Cl)c2)cc1	·	i	i	30*	·
O=C(c1ccc([N+](=O)[O-])cc1)N(Cc1ccc(Cl)cc1Cl)N1C(=O)CCCC1=O	i	i	i	i	i
CSCc1ccc(C(=O)N2CCC(N3CCC(C(=O)NC(C)C)CC3)CC2)o1	i	i	i	i	i
COc1ccc(OC)c2sc(NC(=O)CCS(=O)(=O)c3ccccc3)nc12	i	i	i	i	i
C=CCOc1ccccc1CN1CCCN(C)CC1	i	i	i	i	i
c1ccc(OCCCN2CCCC2)cc1	i	i	i	i	i
O=c1[nH]c2ccc(NC(=S)Nc3ccc(Cl)cc3)cc2[nH]1	i	i	i	i	i
OCc1ncc(-c2ccccc2)s1	i	i	i	i	i
C/C(=N\NC(=O)c1ccc(Cn2cc(Br)cn2)o1)c1ccc(NC(=O)c2ccoc2C)cc1	i	·	·	·	-9.5*
